This passage reports activation factor results from PubChem BioAssay AID1216 (Sanford-Burnham Center for Chemical Genomics, 2008).

Structures are written as SMILES. The campaign covered roughly 190,000 compounds. About 660 (0.35%) were called active. The sample as a whole holds a higher share of actives than the screen did. Unmarked numbers belong to inactive results.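 The calls were made as follows: active = activation factor of 2 or more at 20 µM; inactive = the rest.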

The target of the assay is Mannose-6-phosphate isomerase (Homo sapiens) (UniProt P34949). As to the kind of experiment: human PMI activators, high substrate, primary screen, biochemical, fluorescence intensity, near-saturating mannose 6-phosphate (AID 1216). Conditions: coupled PMI enzyme assay, resazurin fluorescence, 20 min; at 20 µM; active compounds read high; 1 = untreated enzyme, 0 = substrate-free blank. An outline of the steps: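 Test system: human phosphomannose isomerase with PGI, G6PDH, diaphorase coupling enzymes; amount: 15 ng/mL PMI; incubation: enzyme reaction with compound 20 min at room temperature; technique: resorufin fluorescence (Ex 544/Em 590 nm) from resazurin via diaphorase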
Sequence of Mannose-6-phosphate isomerase (Homo sapiens) (P34949 whole entry, looked up): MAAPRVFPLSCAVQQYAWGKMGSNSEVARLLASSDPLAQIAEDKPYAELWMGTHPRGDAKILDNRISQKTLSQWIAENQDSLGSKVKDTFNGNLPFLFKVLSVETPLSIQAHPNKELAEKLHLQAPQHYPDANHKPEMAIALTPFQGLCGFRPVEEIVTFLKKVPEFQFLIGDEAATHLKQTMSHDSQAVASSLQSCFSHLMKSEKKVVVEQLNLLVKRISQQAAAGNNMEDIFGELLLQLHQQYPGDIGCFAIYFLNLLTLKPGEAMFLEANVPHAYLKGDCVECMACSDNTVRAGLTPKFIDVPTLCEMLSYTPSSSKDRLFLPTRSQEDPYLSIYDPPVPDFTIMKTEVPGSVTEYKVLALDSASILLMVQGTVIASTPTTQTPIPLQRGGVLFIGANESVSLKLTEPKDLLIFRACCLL
In general terms: Alamar Blue is a resazurin reagent that responds to reducing activity.
As to `O=C1CC(c2ccccc2)C(=O)N1c1cccc(O)c1` (stereo not drawn), the activation factor is 0.9.
For `Cc1ccc(C2=NN(C(=O)COc3ncnc4ccccc34)C(c3ccco3)C2)cc1` (stereo not drawn) the value was 0.8.
In the case of `COc1cc(/C=N/O)ccc1OCc1ccc([N+](=O)[O-])cc1` it was 1; in that of `CCOC(=O)Cn1c(N)c(C(=O)OC)sc1=S`, 1.1; in that of `NC(=O)CC[C@@H]1NC(=O)[C@@H]2CCCN2C(=O)c2cc([N+](=O)[O-])cc(F)c2NCCC[C@@H](C(N)=O)NC1=O`, 1.
Take `CCOC(=O)C(CC)/C(C)=N\NC(=O)c1cccc(C)c1` (stereo not drawn): the activation factor was 0.9.
For `CCCSc1nc2c(c(=O)n(C)c(=O)n2C)n1Cc1ccc(C)cc1` the value was 1; for `C/C(=N\NC(=S)NCc1ccccc1)C1CCCCC1`, 1.2.
In the case of `Cc1ccc(N2C(=O)C(Cc3ccccc3)NC2=S)cc1` (stereo not drawn) it was 0.8; in that of `COC(=O)c1[nH]c2ccccc2c1NC(=O)CN1CCCc2ccccc21`, 0.9.
In the case of `COc1ccc(C2CC(c3cccs3)=NN2c2nc(C)c(C(C)=O)s2)cc1OC` (stereo not drawn) it was 2 (active); in that of `Cc1ccc(Cl)cc1NC(=O)c1ccccn1`, 1; in that of `CCc1cccc(CC)c1NC(=S)NCc1ccc2[nH]c(C)cc2c1`, 0.9.
Consider `COc1ccc(-c2nn(-c3ccccc3)cc2CN2CCCO2)c(F)c1`, for which the activation factor is 1.
Regarding `OCC(O)CN(c1ccccc1)c1ccccc1` (stereo not drawn), the activation factor was 1.
For `CCOC(=O)N1CCC(=NNC(N)=O)CC1` the value was 1; for `S=C(NC1CCCCC1)NN1CCOCC1`, 1.1.
For `COCCn1c(C)cc(C(=O)COC(=O)/C=C/c2cccc(OC)c2)c1C` the value was 1; for `COc1ccc(/C=C/C(=O)c2ccc(OC)cc2O)cc1`, 0.9.
For `CCN(CC)CCN1C(=O)C(=O)/C(=C(/O)c2cnn(-c3ccccc3)c2C)C1c1cccs1` (stereo not drawn) the value was 2 (active); for `COc1cc(OC)cc(C(=O)OCC(=O)Nc2ccc(F)cc2F)c1`, 0.9.
Take `Cc1ccnc(NC(=O)CCC(=O)N(CC(=O)NCCc2ccccc2)Cc2cccs2)c1`: the activation factor is 1.
For `COc1ccc(C2CC(c3cccs3)=NN2c2ccc(F)cc2)cc1OC` (stereo not drawn) the value was 2.2 (active); for `Cc1ccc(NC(=O)N2CCSc3ccccc32)cc1`, 0.9; for `CC(C)(C)C(=O)CSc1nc2ccccc2o1`, 0.9.
In the case of `NC(=O)c1ccccc1N(Cc1ccccc1)S(=O)(=O)c1ccccc1` it was 1; in that of `COc1ccc(C(=O)CSc2nc(C)cc(C)n2)cc1[N+](=O)[O-]`, 0.9.
Consider `O=C(Nc1cnccn1)c1cccnc1`, for which the activation factor is 1.
As for `Cc1ccc(OCc2n[nH]c(=S)n2-c2ccc(C)cc2)cc1`, the activation factor is 0.8.
In the case of `CN1CCN(S(=O)(=O)c2cccc(C(=O)O)c2)CC1` it was 1.1; in that of `CSc1c(SCc2ccccc2)cnn(Cc2ccccc2)c1=O`, 2.4 (active).
`NS(=O)(=O)c1cccc(NC(=O)CN2CCCc3ccccc32)c1`: the activation factor is 1.1.
For `COc1ccc(C2CC(c3cccs3)=NN2c2ccccc2)cc1` (stereo not drawn), the activation factor is 1.2.
In the case of `C=CCN(C(=O)c1cc(C)cc(C)c1)C1(C(=O)Nc2ccccc2)CCN(C(C)C)CC1`, the activation factor is 1.
For `O=C(Nc1ccc(NC(=O)c2ccco2)c(Cl)c1)c1cccc([N+](=O)[O-])c1` the value was 1; for `Cc1ccc(CNC(=O)c2cccnc2Cl)cc1`, 1; for `CCNC(=S)NNC(=O)c1ccc2ncccc2c1`, 1.
For `O=C(CCCn1c(=O)c2sccc2n(CC(=O)NCC2CCCO2)c1=O)NCc1ccco1` (stereo not drawn) the value was 0.9; for `COc1ccc(NC(=O)c2sc(N3CCOCC3)nc2-c2ccccc2)c(OC)c1`, 1.
As for `O=C1C2C3C=CC(C4CC34)C2C(=O)N1c1nccs1` (stereo not drawn), the activation factor was 1.
In the case of `O=c1c2ccccc2c(-c2ccccc2)nn1Cc1ccccc1` it was 1.
For `C/C(N)=C(/C#N)C(=O)COC(=O)C1CCN(C(=O)c2ccc(Cl)cc2)CC1` the value was 1; for `COc1ccc(C(=O)/C=C/c2ccc(OC3CSC3)cc2)cc1`, 0.9; for `COc1ccc(Br)cc1/C=N/NC(=O)c1cccc(S(=O)(=O)N2CCOCC2)c1`, 1.
Turning to `COc1ccc(NC(=O)C(C)SCc2ccccc2)cc1` (stereo not drawn), the activation factor is 1.
For the compound `O=S(=O)(Nc1cc(S(=O)(=O)N2CCOCC2)ccc1N1CCCC1)c1cccs1`, the activation factor was 1.1.
In the case of `C=CCc1ccccc1OCC(=O)N/N=C/c1ccccc1OCC` it was 0.9; in that of `c1ccc2[nH]c(-c3nc4ccccc4[nH]3)nc2c1`, 1.1.
In the case of `O=S1(=O)CC/C(=N\Nc2ccc(F)cc2)c2ccsc21` it was 2.6 (active); in that of `CCCC(=O)Nc1cccc(NC(=S)NC(=O)C(C)Oc2ccc(Cl)cc2Cl)c1` (stereo not drawn), 1; in that of `Cc1cc(C)cc(C(=O)NCC(=O)OCC(=O)N2CCCCC2)c1`, 1.2.
In the case of `CSc1nc(O)c(Cc2ccccc2)c(=O)[nH]1` it was 1; in that of `Cc1ccc(N/C(N)=N/c2nc(C(F)(F)F)cc(C(F)(F)F)n2)cc1`, 1.1.
As to `N=c1c2c3c(sc2ncn1N)CCCC3`, the activation factor was 0.9.
Regarding `O=C(NNC(=O)c1cccnc1)Nc1ccccc1`, the activation factor was 1.1.
For `COCCCNC(=S)NCCNc1nc2cc(C)c(C)cc2cc1C#N` the value was 2.1 (active); for `COC(=O)Cc1nc2ccccc2[nH]1`, 1; for `OCC1(Cc2ccccc2C(F)(F)F)CCN(Cc2cccc3cnccc23)CC1`, 0.9.
With `COc1ccc(NC(=O)COc2ccc(C(=O)OCC(=O)N(C)C3CCS(=O)(=O)C3)cc2OC)cc1` (stereo not drawn), the activation factor was 1.1.
In the case of `COc1ccc(Br)cc1/C=N/Nc1ccc(Cl)c(C(=O)O)c1` it was 2.6 (active); in that of `COC(=O)c1sc(=S)n(-c2ccccc2)c1N`, 0.9.
Regarding `CC1CCN(C(=O)c2ccc(S(=O)(=O)Cc3cc(F)ccc3F)c([N+](=O)[O-])c2)CC1`, the activation factor is 0.8.
As to `COc1cccc2cc(/C(C)=N/NC(=O)c3ccco3)oc12`, the activation factor is 1.1.
In the case of `COc1cc(/C=C(/NC(=O)c2ccc(Cl)cc2Cl)C(=O)O)cc(OC)c1OC` it was 1; in that of `OCCC#Cc1ccc(CN2CCN(Cc3ccsc3)C(CCO)C2)cc1` (stereo not drawn), 1; in that of `Cc1ccc(S(=O)(=O)CCC(=O)OCc2ccccc2)cc1`, 1.
In the case of `O=C(CN1CCN(c2ccccc2F)CC1)c1ccc2c(c1)OCO2` it was 2 (active).
As for `O=C(CO/N=C/c1ccccc1OC(F)F)NC1CCCC1`, the activation factor is 1.1.
Consider `Cn1c(CO)cnc1SCc1ccccc1`, for which the activation factor was 1.1.
For `COc1cc(C(=O)OCc2ccc([N+](=O)[O-])cc2)cc(OC)c1OC` the value was 2 (active).
In the case of `O=C(CNCc1ccc(Cl)cc1)Nc1cccc(C(=O)O)c1` it was 1.1.
In the case of `CCC1=NN(C(=O)Cc2ccc([N+](=O)[O-])cc2)C(O)(c2ccc(Br)cc2)C1` (stereo not drawn) it was 0.9; in that of `Cc1ccc(NN=Nc2nc3c([nH]2)c(=O)n(C)c(=O)n3C)cc1`, 2 (active); in that of `CN(C)CC(C)(C)CNC(=O)c1cc(Br)cc(Br)c1O`, 0.8.
Turning to `COC(=O)c1[nH]c2cccc(C)c2c1NC(=O)CN1CCCc2ccccc21`, the activation factor is 2.1 (active).
Take `Cc1ccc(-c2nn(-c3cccc(F)c3)cc2CNCCc2ccncc2)o1`: the activation factor was 1.
Take `CC1=C(C)CC(C(=O)NNC(=O)c2csc3c2CCC(C(C)(C)C)C3)C(C(=O)O)C1` (stereo not drawn): the activation factor was 1.
On to `CCc1cccc(C)c1NC(=S)N(CCCN1CCN(C)CC1)Cc1cccs1`, for which the activation factor is 1.
In the case of `CCn1c(SCC(=O)N(C)C2CCS(=O)(=O)C2)nnc1-c1cccs1` (stereo not drawn) it was 1.1.
In the case of `CCCCn1c(O)c(N=NC(=O)Cn2c(C(F)(F)F)nc3ccccc32)c2ccccc21` it was 1.
In the case of `Cc1ccc(N2NC(=O)/C(=C/C=C/c3ccco3)C2=O)cc1C` it was 1.2; in that of `CCn1cc(-c2cc(C(=O)O)on2)c(C)n1`, 1.2; in that of `Cc1cc(SCC(=O)NCCN2C(=O)CSC2=O)nc2ccccc12`, 1.2.
Turning to `COc1ccc(/C=N/N=C2/C(=O)Nc3ccccc32)cc1O`, the activation factor is 1.
For `CSc1ncccc1C(=O)OCc1ccc(Br)cc1` the value was 1.
As to `CCOC(=O)C1(O)CC(C)=NN1C(=O)c1cccc(Br)c1` (stereo not drawn), the activation factor was 1.1.
As to `O=C(CC1C(=O)NCCN1CC(c1ccccc1)c1ccccc1)NCCc1cn[nH]c1` (stereo not drawn), the activation factor was 0.8.
With `COc1ccc(-c2c3c(=O)n(C)c(=O)n(C)c3cn2-c2cccc(OC)c2)cc1`, the activation factor is 1.2.
Turning to `O=c1oc2ccccc2cc1-c1cn(-c2ccccc2)c(=S)[nH]1`, the activation factor is 2.3 (active).
For `COc1ccc(C2CC(c3cccs3)=NN2C(=O)CSc2nnc(N)s2)cc1OC` (stereo not drawn) the value was 1; for `S=C(Nc1ccc(Br)cc1Cl)N1CCC2(CC1)OCCO2`, 0.9; for `CC1Cc2ccccc2N1C(=O)CSc1nnc(-c2ccc(S(=O)(=O)N3CCCC3)cc2)n1C` (stereo not drawn), 0.4.
Regarding `COc1ccc(Cc2nnnn2CC(=O)O)cc1`, the activation factor is 1.1.
For `CC(CCO)Nc1nc2c([nH]1)c(=O)n(C)c(=O)n2C` (stereo not drawn) the value was 0.9.
In the case of `O=C1CC(NNc2ccccc2)C(=O)N1c1cccc(Cl)c1` (stereo not drawn) it was 2 (active); in that of `O=C(CCNC(=O)Cn1ccc2ccccc2c1=O)NCCC1=CCCCC1`, 1.1.
For the compound `COc1ccc(OC)c(NC(=O)CN(Cc2ccc(Cl)cc2)S(C)(=O)=O)c1`, the activation factor was 0.8.
For `COc1ccccc1N(CC(=O)Nc1ccc(C(F)(F)F)cc1)S(C)(=O)=O` the value was 1.1.
For `C=C1c2cc(CC)ccc2NC(=O)N1c1ccc(C)cc1` the value was 2.1 (active).
As to `Cc1ccc(CNC(=O)COc2ccc3c(c2)CCC3)cc1`, the activation factor was 1.
In the case of `Cc1cccc(C)c1NC(=O)C1(C)c2cccc[n+]2CC(=O)N1Cc1cccs1` (stereo not drawn) it was 2 (active); in that of `COc1ccc2c(-c3ccccc3)cc(SCC(=O)N(C)C3CCS(=O)(=O)C3)nc2c1` (stereo not drawn), 1.3.
For `O=C(NC1CCCC1)C(c1ccc(N2CCOCC2)cc1)N(C(=O)c1ccco1)c1ccccc1F` (stereo not drawn) the value was 0.9.
